Test results as given in ChEMBL document CHEMBL1139340, “Synthesis, radiosynthesis, and biological evaluation of carbon-11 and fluorine-18 labeled reboxetine analogues: potential positron emission tomography radioligands for in vivo imaging of the norepinephrine transporter” (J Med Chem, 2009).

Experiments:
[1] = Lipophilicity, log P at pH 7.4; assay type: physicochemical; conditions: buffer
Method in brief: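 Radiotracer (~5–10 μCi) in 2 mL 1-octanol plus 2 mL 0.02 M sodium phosphate buffer, pH 7.4. Vortexed 10 min at room temperature, centrifuged 5 min. 0.5 mL of each layer gamma-counted and decay corrected. log P = log(octanol counts/buffer counts), done three times and averaged.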

[2] = molecular target: Sodium-dependent dopamine transporter (Homo sapiens, UniProt Q01959); assay: Displacement of [125I]RTI-55 from human DAT receptor expressed in canine kidney cells; assay type: cell-based
Sodium-dependent dopamine transporter, sequence (Q01959 whole entry): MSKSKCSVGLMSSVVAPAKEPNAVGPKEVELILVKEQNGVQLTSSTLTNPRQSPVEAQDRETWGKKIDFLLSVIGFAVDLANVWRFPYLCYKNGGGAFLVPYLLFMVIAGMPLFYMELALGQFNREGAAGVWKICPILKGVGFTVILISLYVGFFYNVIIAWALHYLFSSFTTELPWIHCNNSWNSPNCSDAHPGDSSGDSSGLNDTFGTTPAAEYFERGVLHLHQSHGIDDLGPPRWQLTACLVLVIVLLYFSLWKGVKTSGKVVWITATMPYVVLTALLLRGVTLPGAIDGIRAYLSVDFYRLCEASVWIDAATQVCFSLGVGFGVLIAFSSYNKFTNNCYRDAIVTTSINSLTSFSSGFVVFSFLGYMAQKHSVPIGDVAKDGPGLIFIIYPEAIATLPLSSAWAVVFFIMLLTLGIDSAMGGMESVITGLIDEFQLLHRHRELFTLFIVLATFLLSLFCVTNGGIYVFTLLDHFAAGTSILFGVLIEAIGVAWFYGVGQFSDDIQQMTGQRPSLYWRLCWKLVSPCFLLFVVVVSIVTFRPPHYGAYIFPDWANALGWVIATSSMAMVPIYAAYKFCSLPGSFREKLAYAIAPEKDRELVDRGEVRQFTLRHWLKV
Method in brief: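 Competition binding against [¹²⁵I]RTI-55 in canine kidney cells stably transfected with human DAT. Ki in nM, geometric mean ± SD of at least three separate experiments, each run in triplicate.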

Homo sapiens [3] = organism: Homo sapiens; assay: Selectivity for human NET over human DAT
Method in brief: (§1)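 Competition binding in stably transfected cells expressing human transporters: NET vs [3H]nisoxetine and SERT vs [3H]citalopram in HEK-293 cells; DAT vs [125I]RTI-55 in canine kidney cells. Ki as geometric mean of at least three experiments in triplicate; selectivity as ratio of SERT or DAT Ki to NET Ki.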

[4] = molecular target: Sodium-dependent serotonin transporter (Homo sapiens, UniProt P31645); assay: Displacement of [3H]citalopram from human SERT receptor expressed in HEK293 cells; assay type: cell-based
Sodium-dependent serotonin transporter, sequence (P31645 whole entry): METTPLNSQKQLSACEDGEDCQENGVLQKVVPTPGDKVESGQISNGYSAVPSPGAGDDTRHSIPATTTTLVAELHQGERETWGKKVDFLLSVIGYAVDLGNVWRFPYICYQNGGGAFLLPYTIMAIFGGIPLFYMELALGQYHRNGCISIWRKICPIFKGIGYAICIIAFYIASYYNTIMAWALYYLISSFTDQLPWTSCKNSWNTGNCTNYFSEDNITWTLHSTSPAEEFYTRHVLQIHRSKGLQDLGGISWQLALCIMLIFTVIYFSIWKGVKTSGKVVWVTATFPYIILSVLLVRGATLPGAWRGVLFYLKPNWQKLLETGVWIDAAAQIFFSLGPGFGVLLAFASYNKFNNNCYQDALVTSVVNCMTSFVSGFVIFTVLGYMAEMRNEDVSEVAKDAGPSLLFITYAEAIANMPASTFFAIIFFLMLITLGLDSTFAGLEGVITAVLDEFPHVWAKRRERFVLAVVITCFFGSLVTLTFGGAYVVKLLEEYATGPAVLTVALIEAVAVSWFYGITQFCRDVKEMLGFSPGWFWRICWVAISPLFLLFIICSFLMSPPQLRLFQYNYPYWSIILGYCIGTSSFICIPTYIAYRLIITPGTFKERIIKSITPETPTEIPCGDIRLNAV
Method in brief: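 Competition binding against [³H]citalopram in HEK-293 cells stably transfected with human SERT. Ki in nM, geometric mean ± SD of at least three separate experiments, each run in triplicate.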

Homo sapiens [5] = organism: Homo sapiens; assay: Selectivity for human NET over human SERT; method in brief: as §1
[6] = molecular target: Sodium-dependent noradrenaline transporter (Homo sapiens, UniProt P23975); assay: Displacement of [3H]nisoxetine from human NET receptor expressed in HEK293 cells; assay type: cell-based
Sodium-dependent noradrenaline transporter, sequence (P23975 whole entry): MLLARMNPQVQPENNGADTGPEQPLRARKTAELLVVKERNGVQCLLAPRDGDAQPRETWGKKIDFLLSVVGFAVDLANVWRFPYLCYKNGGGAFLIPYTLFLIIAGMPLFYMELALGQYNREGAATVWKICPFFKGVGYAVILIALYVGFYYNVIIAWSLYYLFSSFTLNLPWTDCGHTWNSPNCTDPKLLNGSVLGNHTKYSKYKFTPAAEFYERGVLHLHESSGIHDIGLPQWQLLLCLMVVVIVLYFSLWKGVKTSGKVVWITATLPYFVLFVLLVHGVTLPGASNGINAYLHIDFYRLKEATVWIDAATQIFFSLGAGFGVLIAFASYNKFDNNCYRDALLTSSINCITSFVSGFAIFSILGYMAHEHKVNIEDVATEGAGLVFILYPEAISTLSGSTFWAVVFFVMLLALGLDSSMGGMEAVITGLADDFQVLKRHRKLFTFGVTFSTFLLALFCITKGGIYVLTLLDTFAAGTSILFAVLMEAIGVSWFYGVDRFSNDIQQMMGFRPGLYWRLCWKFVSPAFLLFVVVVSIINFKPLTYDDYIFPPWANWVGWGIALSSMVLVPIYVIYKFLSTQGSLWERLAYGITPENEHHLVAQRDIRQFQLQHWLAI

- logD [1]: 2
- Ki [2]: > 6000 nM
- Ratio Ki (Homo sapiens [3]): > 2000
- Ki [4]: 430 nM
- Ratio Ki (Homo sapiens [5]): 137
- Ki [6]: 3.14 nM
SMILES: FCCc1ccccc1O[C@@H](c1ccccc1)[C@@H]1CNCCO1
